Measured values taken from publication PMC6921677 (ACS Omega, 2019).
Read-outs that look alike come from different tables or passages of the source.

How the values were obtained:
CAL-27 (oral cancer) = assay: MTT cell cytotoxicity assay, CAL-27; format: cell-based; details: Homo sapiens, CAL-27, 48 h, read-out: CAL-27 IC50 ± S.D
How it was run: (§1)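 Cells maintained in high-glucose DMEM with 2 mM L-glutamine, 10% FBS and 1% antibiotics, passaged before 70% confluency. Seeded at 10 000/well, left overnight at 37 °C, washed, then exposed to a range of test compound concentrations for 48 h. MTT (0.5 mg/mL as added) for 4 h, formazan dissolved in DMSO, OD 570 nm. IC50 fitted from percent inhibition.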

NCI-H460 (lung cancer) = assay: MTT cell cytotoxicity assay, NCI-H460; format: cell-based; details: Homo sapiens, NCI-H460, 48 h, read-out: NCI-H460 IC50 ± S.D
How it was run: as §1

[1] = test system: NIH-3T3 (mouse normal fibroblast); assay: MTT cell cytotoxicity assay, NIH-3T3; format: cell-based; details: read-out: NIH-3T3 IC50 ± S.D
How it was run: as §1

S. aureus (NCTC 6571) = assay: crystal violet biofilm inhibition assay, S. aureus; format: cell-based, Staphylococcus aureus; details: biofilm inhibition at 500 μM
How it was run: (§2)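 Strains cultured in tryptone soya broth or agar. Test compound twofold serially diluted (500–1 μM) in TSB and inoculated at 5 x 10^5 CFU/mL. Incubated 24 h at 37 °C. Medium discarded and wells washed with sterile water, then stained with 0.1% w/v crystal violet for 15 min. Washed and air-dried; bound dye taken up in 30% v/v acetic acid. A590 gave percent biofilm inhibition.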

E. coli (ATCC 25922) = assay: crystal violet biofilm inhibition assay, E. coli; format: cell-based, Escherichia coli; details: for E. coli % Inhibition ± S.D: biofilm inhibition at 250 μM; for E. coli MBIC dose: biofilm inhibitory concentration, 24 h, crystal violet
How it was run: as §2

[2] = test system: A. baumannii (ATCC 19606); assay: crystal violet biofilm inhibition assay, A. baumannii; format: cell-based, Acinetobacter baumannii; details: for A. baumannii MBIC dose: biofilm inhibitory concentration, 24 h, crystal violet
How it was run: as §2

[3] = test system: K. pneumoniae (ATCC 13882); assay: crystal violet biofilm inhibition assay, K. pneumoniae; format: cell-based, Klebsiella pneumoniae; details: for K. pneumonia % inhibition ± S.D: biofilm inhibition at 250 μM; for K. pneumonia MBIC dose: biofilm inhibitory concentration, 24 h, crystal violet
How it was run: as §2

SMILES	IC50 (CAL-27 (oral cancer))	IC50 (NCI-H460 (lung cancer))	IC50 ([1]; Mus musculus, NIH3T3, 48 h)	S. aureus % Inhibition ± S.D (S. aureus (NCTC 6571))	E. coli % Inhibition ± S.D (E. coli (ATCC 25922))	E. coli MBIC dose (E. coli (ATCC 25922))	A. baumannii % Inhibition ± S.D ([2]; biofilm inhibition at 250 μM)	A. baumannii MBIC dose [2]	K. pneumonia % inhibition ± S.D [3]	K. pneumonia MBIC dose [3]	IC50 ([1]; MTT, 48 h treatment, normal mouse fibroblast)	A. baumannii % Inhibition ± S.D ([2]; biofilm inhibition at 125 μM)
O=c1[nH]cc(F)c(=O)[nH]1 [5-fluorouracil]	2.41 ± 0.89 µM	4.54 ± 1.67 µM	> 100 µM									
O.O.O.O.O=C([O-])Cc1ccccc1Nc1c(Cl)cccc1Cl.O=C([O-])Cc1ccccc1Nc1c(Cl)cccc1Cl.[K+].[K+].c1cnc2c(c1)ccc1cccnc12.c1cnc2c(c1)ccc1cccnc12 [Complex 2, [K2(phen)2(dcf)2(H2O)4]]				–1.497 ± 0.288%	72 ± 0.091%	250 µM	86.158 ± 0.068%	250 µM	77.26 ± 0.063%	250 µM		
O.O.O=C([O-])Cc1ccccc1Nc1c(Cl)cccc1Cl.[Li+].c1cnc2c(c1)ccc1cccnc12 [Complex 3, [Li(phen)(H2O)2][dcf]]				3.306 ± 0.166%	76.22 ± 0.026%	250 µM		125 µM	77.91 ± 0.062%	250 µM	135 ± 4.96 µM	87.924 ± 0.073%
